ChEMBL document CHEMBL2203220, “Linear and cyclic dipeptides with antimalarial activity” (Bioorg Med Chem Lett, 2012)
Where a SMILES comes first, the peptide text is derived from it. [ ]: non-standard residue; d: D form. The star is where a group is joined. ξ: configuration not given here. Boc = CC(C)(C)OC(=O)*; ξOrn = NCCCC(N)C(=O)O; OtBu = CC(C)(C)O*; Sar = CNCC(=O)O

Key:
Plasmodium berghei [1] = test: Antimalarial activity against schizonts of chloroquine-sensitive Plasmodium berghei ANKA 2.34 assessed as chemosuppression of schizont numbers at 200 uM after 16 hrs relative to control; assay type: functional
Outline: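 Peptides in PBS with 0.1% DMSO and 5% ethanol were incubated with P. berghei cultures for 16 h at 37 °C, with chloroquine as positive control. Schizonts per 2000 erythrocytes were counted on smears from 0.5 mL culture samples, in duplicate and averaged. Reduction in schizont number is expressed against drug-free control cultures.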

Plasmodium berghei [2] = test: Antimalarial activity against schizonts of chloroquine-sensitive Plasmodium berghei ANKA 2.34 after 16 hrs; assay type: functional, organism-based; details: ANKA 2.34, 16 h
Outline: (§1)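 P. berghei cultures were exposed to peptides in PBS with 0.1% DMSO and 5% ethanol for 16 h at 37 °C, with chloroquine as positive control. Smears were made from 0.5 mL culture samples and schizonts counted per 2000 erythrocytes. Four concentrations were each run in duplicate and averaged. IC50 is the concentration giving 50% fewer schizonts than drug-free controls, extrapolated from the concentration–response curve.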

Plasmodium berghei [3] = test: Antimalarial activity against Plasmodium berghei; assay type: functional, organism-based; outline: as §1

SMILES | IC50 (Plasmodium berghei [2]) [µM] | IC50 (Plasmodium berghei [3]) [µM] | Activity (Plasmodium berghei [1]) [%]
CC(C)(C)OC(=O)N[C@@H](CCCNC(=O)OCc1ccccc1)C(=O)N[C@@H](Cc1ccccc1)C(=O)OC(C)(C)C | > 200 | – | 35.29
COC(=O)[C@H](Cc1ccccc1)NC(=O)[C@H](CCCNC(=O)OCc1ccccc1)NC(=O)OC(C)(C)C | > 200 | – | 40
CC(C)[C@H](NC(=O)[C@H](CCCNC(=O)OCc1ccccc1)NC(=O)OC(C)(C)C)C(=O)OC(C)(C)C | 33.9 | – | 55.73
COC(=O)[C@@H](NC(=O)[C@@H](CCCNC(=O)OCc1ccccc1)NC(=O)OC(C)(C)C)C(C)C | 3.05 | – | 57.2
CC(C)[C@H](NC(=O)[C@@H](CCCNC(=O)OCc1ccccc1)NC(=O)OC(C)(C)C)C(=O)OC(C)(C)C | 2.78 | – | 72.64
CC(C)(C)OC(=O)NCC(=O)N[C@@H](Cc1ccccc1)C(=O)OC(C)(C)C (Boc-Gly-Phe-OtBu) | 164 | – | 54.26
CC(C)[C@H](NC(=O)CNC(=O)OC(C)(C)C)C(=O)OC(C)(C)C (Boc-Gly-Val-OtBu) | 3.16 | – | 59.55
CC(C)(C)OC(=O)N[C@@H](Cc1ccccc1)C(=O)N[C@@H](Cc1ccccc1)C(=O)OC(C)(C)C (Boc-Phe-Phe-OtBu) | 112 | – | 55.73
CC(C)[C@H](NC(=O)[C@H](Cc1ccccc1)NC(=O)OC(C)(C)C)C(=O)OC(C)(C)C (Boc-Phe-Val-OtBu) | 3.23 | – | 77.94
COC(=O)CN(C)C(=O)[C@H](Cc1ccccc1)NC(=O)OC(C)(C)C (Boc-Phe-[Sar]-OMe) | 3.63 | – | 79.41
CN(CC(=O)OC(C)(C)C)C(=O)[C@H](Cc1ccccc1)NC(=O)OC(C)(C)C (Boc-Phe-[Sar]-OtBu) | 3.38 | – | 79.41
CC(C)[C@H](NC(=O)OC(C)(C)C)C(=O)N[C@@H](Cc1ccccc1)C(=O)OC(C)(C)C (Boc-Val-Phe-OtBu) | 7.07 | – | 73.08
NCCCC(NC(=O)[C@H](Cc1ccccc1)NC(=O)C(CCCN)NC(=O)[C@@H](N)Cc1ccccc1)C(=O)O (stereo not given in full) (H-F[ξOrn]F[ξOrn]-OH) | – | 2.5 | –
NCCCC[C@H](N)C(=O)N[C@@H](Cc1ccccc1)C(=O)N[C@@H](Cc1ccccc1)C(=O)NC(CCCN)C(=O)O (stereo not given in full) (H-KFF[ξOrn]-OH) | – | 2.5 | –
CCN(CC)CCCC(C)Nc1ccnc2cc(Cl)ccc12 (stereo not given) [CHLOROQUINE] | 0.06 | – | 100

Now from value to compound, other results behind:

IC50 (Plasmodium berghei [2]) [µM] | IC50 (Plasmodium berghei [3]) [µM] | SMILES | Activity (Plasmodium berghei [1]) [%]
2.54 | – | O=C1N[C@@H](Cc2ccccc2)C(=O)N[C@H]1Cc1ccccc1 | 84.33
4.26 | – | O=C1CNC(=O)[C@H](Cc2ccccc2)N1 | 70.37
123 | – | O=C(NCCC[C@@H]1NC(=O)[C@H](Cc2ccccc2)NC1=O)OCc1ccccc1 | 72.93
66 | – | CC(C)[C@@H]1NC(=O)[C@H](CCCNC(=O)OCc2ccccc2)NC1=O | 69.23
3.09 | – | CC(C)[C@@H]1NC(=O)[C@@H](CCCNC(=O)OCc2ccccc2)NC1=O | 70.08
3.12 | – | CC(C)[C@@H]1NC(=O)[C@H](CCCCNC(=O)OCc2ccccc2)NC1=O | 79.2
2.26 | – | CN1CC(=O)N[C@@H](Cc2ccccc2)C1=O | 83.76
2.45 | – | CC(C)[C@@H]1NC(=O)[C@H](C(C)C)NC1=O | 87.18
3.23 | – | CC(C)[C@@H]1NC(=O)CNC1=O | 88.03
3.89 | – | CC(C)[C@@H]1NC(=O)[C@H](Cc2ccccc2)NC1=O | 61.07
2.81 | – | CC(C)[C@H](NC(=O)OC(C)(C)C)C(=O)N[C@H](C(=O)OC(C)(C)C)C(C)C (Boc-Val-Val-OtBu) | 77.64
